These results are taken from ChEMBL document CHEMBL2440094, “Thiazolidinone-peptide hybrids as dengue virus protease inhibitors with antiviral activity in cell culture” (J Med Chem, 2013).

As a reminder, the Ki is a measure of affinity in units of concentration, obtained from inhibition or displacement. As usually defined, the IC50 is the concentration that gives 50% inhibition. As usually defined, the EC50 is the concentration that produces a half-maximal response. Usually inhibition stands for the change of the read-out against control, counted positive when it falls.

The source made the active and inactive calls. The rule behind the calls is not given here. Where only a bound is given, the exact number is not on record here.

A short description of data set [1]: Inhibition of Dengue virus NS2B-NS3 protease expressed in Escherichia coli BL 21 (DE3) using Abz-Nle-Lys-Arg-Arg-Ser-3-(NO2)Tyr as substrate assessed as enzyme-substrate-inhibitor complex by Cornish-Bowden plot analysis. The essentials: (§1)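 DEN2 NS2B–NS3 FRET assay run at inhibitor 0–6 μM (prior-series compounds 5–50 μM) and substrate 50, 100, 150 and 200 μM, in triplicate, with inner-filter correction. Ki from Dixon plots (1/v vs [I]) and Ki′ from Cornish-Bowden plots (S/v vs [I]). Inhibition mode assigned from these plots.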

Data set [2] in a line: Inhibition of Dengue virus NS2B-NS3 protease expressed in Escherichia coli BL 21 (DE3) using Abz-Nle-Lys-Arg-Arg-Ser-3-(NO2)Tyr as substrate after 15 mins.
The nature of data set [3]: Permeability of the compound by PAMPA. It is filed as ADME. The note with it: read-out: permeability. An outline of the steps: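 PAMPA with precoated trilayer lipid/oil/lipid membranes, donor wells holding 200 μM compound in PBS pH 7.4 (2% DMSO final), in triplicate. Incubated 5 h at room temperature. Donor and acceptor concentrations determined by UV plate reader or HPLC-UV against calibration curves. Pe and mass retention R calculated.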

Data set [4] has as its system dengue virus type 2. As to the kind of experiment: Antiviral activity against Dengue virus 2 infected in human Huh-7 cells assessed as inhibition of viral replication after 48 hrs by luciferase reporter gene assay. It counts as functional, organism-based. The settings on record: Huh-7, 48 h. An outline of the steps: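 Huh-7 cells seeded 5000/well, incubated overnight at 37 °C, then given compound (1.56–50 μM final, 2-fold series in DMEM with 10% FCS). Dengue 2 renilla luciferase reporter virus (MOI 10) added 4 h later. After 48 h at 37 °C, cells lysed and renilla luminescence read with coelenterazine. At least four wells per concentration, expressed relative to DMSO control. EC50 by nonlinear regression.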
(In general: In a reporter assay the amount or activity of a reporter protein is the signal.)

The next data set deals with Huh-7. Description: Cytotoxicity against human HuH7 cells at <50 uM after 48 hrs by firefly reporter assay. The note with it: huh-7, 48 h. It counts as cell-based. An outline of the steps: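 Uninfected Huh-7 cells stably expressing firefly luciferase, seeded 5000/well and incubated overnight at 37 °C. Compound added at 1.56–50 μM, plus 100, 200 and 400 μM, then incubated as for infected cells (further 48 h after the 4 h point). Firefly luminescence read with 70 μM luciferin and 2 mM ATP. Mean of three wells as percent of DMSO control.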

Data set [5] is described as follows: Inhibition of Dengue virus NS2B-NS3 protease expressed in Escherichia coli BL 21 (DE3) using Abz-Nle-Lys-Arg-Arg-Ser-3-(NO2)Tyr as substrate assessed as enzyme-inhibitor complex by Cornish-Bowden plot analysis. The settings on record: in the assay text read “Dixon plot” for “Cornish-Bowden plot”. An outline of the steps: as §1
Data set [6] deals with Dengue virus. Description: Inhibition of Dengue virus NS2B-NS3 protease expressed in Escherichia coli BL 21 (DE3) using Abz-Nle-Lys-Arg-Arg-Ser-3-(NO2)Tyr as substrate at 50 uM after 15 mins.
For data set [7], the system named is Dengue virus. Description: Mixed type inhibition of Dengue virus NS2B-NS3 protease expressed in Escherichia coli BL 21 (DE3) using Abz-Nle-Lys-Arg-Arg-Ser-3-(NO2)Tyr as substrate by Cornish-Bowden plot analysis. An outline of the steps: as §1
For the next data set, the system named is West Nile virus. As to the kind of experiment: Inhibition of West Nile virus NS2B-NS3 protease expressed in Escherichia coli BL 21 (DE3) using Abz-Gly-Leu-Lys-Arg-Gly-Gly-3-(NO2)Tyr as substrate at 50 uM after 15 mins.
In data set [8] the test system is dengue virus type 2. As to the kind of experiment: Antiviral activity against Dengue virus 2 infected in human Huh-7 cells assessed as inhibition of virus-induced plaque formation at 50 uM after 48. It counts as functional, organism-based. An outline of the steps: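 Huh-7 cells seeded in 12-well plates and pretreated with compound (50 μM) for 4 h. Infected for 1 h with dengue reporter virus (MOI 5) in the presence of compound, then medium replaced with compound-containing DMEM. Supernatant harvested at 48 h and filtered. Titer determined by plaque assay on Vero cells. Mean ± SD of three independent experiments.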

The target of data set [9] is Prothrombin (Homo sapiens) (UniProt P00734). Description: Inhibition of thrombin (unknown origin) using Boc-Val-Pro-Arg-AMC as substrate at 25 uM after 10 mins by continuous fluorimetric assay. The essentials:
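Thrombin (10 nM) preincubated 15 min with inhibitor (25 μM final) in 50 mM Tris-HCl pH 7.5, 150 mM NaCl, 0.05% Tween 20. Boc-Val-Pro-Arg-AMC then added to 50 μM (Km 16 μM). Fluorescence (ex 355 nm, em 460 nm) followed for 10 min as slope. Triplicate; percent inhibition versus no-inhibitor control.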

The subject of data set [10] is Dengue virus. Description: Competitive inhibition of Dengue virus NS2B-NS3 protease expressed in Escherichia coli BL 21 (DE3) using Abz-Nle-Lys-Arg-Arg-Ser-3-(NO2)Tyr as substrate by Cornish-Bowden plot analysis. The essentials: as §1
The test system of data set [11] is Dengue virus. As to the kind of experiment: Uncompetitive inhibition of Dengue virus NS2B-NS3 protease expressed in Escherichia coli BL 21 (DE3) using Abz-Nle-Lys-Arg-Arg-Ser-3-(NO2)Tyr as substrate by Cornish-Bowden plot analysis. An outline of the steps: as §1

As to `CCCC[C@H](NC(=O)[C@H](CCCCN)NC(=O)[C@H](CCCNC(=N)N)NC(=O)c1ccc(/C=C2\SC(=O)N(Cc3ccc(Cl)cc3)C2=O)cc1)C(N)=O`, the Ki worked out at 5.4 µM in data set [1] and 2.2 µM in data set [5]. In [2], this molecule showed an IC50 of 3.2 µM. Besides, the Papp in [3] came to 1.11 ×10⁻⁶ cm/s. Also, the EC50 in the data set with dengue virus type 2 [4] turned out to be 41.1 µM. Besides, in the data set with Huh-7, the Activity entry was “Non-toxic”. In addition, the inhibition with Dengue virus [6] was determined as 99.4%; with West Nile virus, 88.2%; in data set [9], 18%. In the data set on Dengue virus [7], the inhibition result is “Active”. Also, the inhibition entry with dengue virus type 2 [8] is “inactive”.

As for `CCCC[C@H](NC(=O)[C@H](CCCCN)NC(=O)[C@H](CCCNC(=N)N)NC(=O)c1ccc(/C=C2\SC(=O)N(Cc3ccc(F)cc3)C2=O)cc1)C(N)=O`, the Ki in [1] was determined as 5.2 µM; in data set [5] it was 1.5 µM. In data set [2], the IC50 worked out at 2.9 µM. Besides, the Papp in [3] came to 0.43 ×10⁻⁶ cm/s. Moreover, the inhibition came to 99.4% in the data set with Dengue virus [6], 63.7% in the data set with West Nile virus and 20.3% in [9]. Also, the inhibition result in the data set on Dengue virus [7] is “Active”.

In the case of `CCCC[C@H](NC(=O)[C@H](CCCCN)NC(=O)[C@H](CCCNC(=N)N)NC(=O)c1ccc(/C=C2\SC(=O)N(C3CCCC3)C2=O)cc1)C(N)=O`, the results for the Ki in data set [1] and in data set [5] were 7.9 µM and 1.8 µM, respectively. For the same molecule, the IC50 in data set [2] is 2.5 µM. The Papp in data set [3] stood at 0.44 ×10⁻⁶ cm/s. For the same molecule, the 50% effective concentration (EC50) in the data set on dengue virus type 2 [4] turned out to be 44.9 µM. Moreover, the results for the inhibition (with Dengue virus [6]; in the data set on West Nile virus; in [9]) were 98.2%, 51.8% and 16%, respectively. Also, the inhibition entry in the data set with Dengue virus [7] was “Active”.

Consider `CCCC[C@H](NC(=O)[C@H](CCCCN)NC(=O)[C@H](CCCNC(=N)N)NC(=O)c1cccs1)C(N)=O`, for which the values for the Ki in data set [1] and in data set [5] were greater than 50 µM and 14.5 µM, respectively. Moreover, the inhibition entry in the data set with Dengue virus [10] was “Active”. Further, the IC50 in data set [2] came out at 14.1 µM. For the same molecule, in the data set on Huh-7, the Activity result was “Non-toxic”. Besides, the inhibition was 71.1% with Dengue virus [6] and 14.7% with West Nile virus. In addition, the inhibition result (in the data set with dengue virus type 2 [8]; in [9]) was “inactive” each time.

With `CCCC[C@H](NC(=O)[C@H](CCCCN)NC(=O)[C@H](CCCNC(=N)N)NC(=O)c1ccc(/C=C2\SC(=S)N(Cc3ccc(F)cc3)C2=O)cc1)C(N)=O`, the inhibition constant Ki is 7.9 µM in [1] and greater than 10 µM in data set [5]. In the data set with Dengue virus [11], the inhibition entry was “Active”. This molecule returned a 50% inhibitory concentration (IC50) in data set [2] greater than 10 µM. Also, the inhibition with Dengue virus [6] is 99.4%; in the data set on West Nile virus it was 97.9%; in data set [9], 9.6%.

As for `CCCCC(C(=O)OC)N1C(=O)/C(=C/c2ccc(C(=O)N[C@@H](CCCNC(=N)N)C(=O)N[C@@H](CCCCN)C(=O)N[C@@H](CCCC)C(N)=O)cc2)SC1=S` (some centres undefined), the Ki in [1] was 5.3 µM; in [5] it was greater than 10 µM. In the data set on Dengue virus [11], the inhibition result is “Active”. The molecule also had a 50% inhibitory concentration (IC50) in data set [2] of 11.6 µM. For the same molecule, the Papp in data set [3] was 0.87 ×10⁻⁶ cm/s. Further, in the data set with dengue virus type 2 [4], the 50% effective concentration (EC50) stood at 48.8 µM. The inhibition in the data set with Dengue virus [6] was 101%; in the data set with West Nile virus it was 94.2%; in data set [9] it was 9%.

Regarding `CCCC[C@H](NC(=O)[C@H](CCCCN)NC(=O)[C@H](CCCNC(=N)N)NC(=O)c1ccc(/C=C(\C#N)C(=O)NC2CC2)cc1)C(N)=O`, the inhibitory constant (Ki) is greater than 50 µM in data set [1] and 4 µM in [5]. Moreover, the inhibition result in the data set on Dengue virus [10] was “Active”. Besides, in data set [2], the half-inhibitory concentration (IC50) worked out at 5.3 µM. The Papp in data set [3] was 1.11 ×10⁻⁶ cm/s. In addition, the Activity result with Huh-7 is listed as “Non-toxic”. The inhibition with Dengue virus [6] is 88.5%; in the data set with West Nile virus, 28%; in [9], 13.4%. Also, in the data set with dengue virus type 2 [8], the inhibition result is “inactive”.

As to `CCCC[C@H](NC(=O)[C@H](CCCN)NC(=O)[C@H](CCCNC(=N)N)NC(=O)c1ccc(/C=C2\SC(=O)N(Cc3ccccc3)C2=O)cc1)C(N)=O`, the EC50 in the data set on dengue virus type 2 [4] worked out at 26.8 µM. Further, the Activity result in the data set with Huh-7 is reported as “Non-toxic”. In addition, the results for the inhibition (with Dengue virus [6]; in the data set with West Nile virus; in [9]) were 74.5%, 45% and 14.3%, respectively. Moreover, the inhibition result with dengue virus type 2 [8] was “inactive”.
